ChEMBL document CHEMBL4014282 (Eur J Med Chem, 2017)
Converted amounts (≈) assume the structure as drawn.

Legend:
[1] = test system: U2OS; test: Antiproliferative activity against human U2OS cells after 72 hrs by CellTiter-Glo luminescent assay; type: functional, cell-based
How it was run: (§1)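 Cells seeded at 2 x 10⁴/well, rested 24 h, then exposed to increasing concentrations or DMSO vehicle for 72 h. MDA-MB-231 grown in RPMI 1640 with 10% FCS; U2OS grown in DMEM + GlutaMAX with 10% FCS; both at 37°C, 5% CO₂. Viable cells read by ATP luminescence, triplicate wells. IC₅₀ from fitted dose-response curves, mean ± SD of at least 3 independent experiments.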

[2] = Aqueous solubility of the compound; type: physicochemical; settings: buffer
[3] = test system: MDA-MB-231; test: Antiproliferative activity against human MDA-MB-231 cells after 72 hrs by CellTiter-Glo luminescent assay; type: functional, cell-based; settings: MDA-MB-231, 72 h; how it was run: as §1
[4] = Fraction unbound in rat plasma at 5 uM by LC-MS/MS method; type: ADME, cell-free
How it was run: (§2)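 Equilibrium dialysis across a semi-permeable membrane, buffer (pH 7.4) on one side and 100% species-specific plasma on the other. Test compound at 5 μM with 0.5% final DMSO, 37 °C. Both sides sampled at equilibrium and quantified by LC-MS/MS against matrix-matched standard curves. %fu from duplicate incubations, with a control compound in each run.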

[5] = test system: U2OS; test: Cell cycle arrest in human U2OS cells assessed as accumulation at G2/M phase after 24 hrs by propidium iodide staining based flow cytometric method; type: functional
How it was run: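 Exponentially growing U2OS cells treated 24 h with compound or DMSO vehicle. Cells collected, PBS-washed and fixed in ice-cold 70% methanol. About 1 million cells stained 30 min at 37 °C with propidium iodide (1%) plus RNase A (2.5%) in PBS, then analysed by flow cytometry. Phase percentages given as mean ± SD of two independent experiments.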

[6] = Stability in simulated gastric fluid at pH 1.2 assessed as compound remaining at 1 uM after 120 mins by LC-MS/MS method
How it was run: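 Simulated gastric fluid (HCl, NaCl, pepsin; pH 1.2), compound at 1 μM with 2.5% final DMSO, 37 °C. Quenched at 0, 15, 30, 60 and 120 min with methanol containing internal standard. Parent quantified by LC-MS/MS peak-area ratio and expressed as percent remaining versus 0 min.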

[7] = Stability in mouse plasma assessed as compound remaining at 1 uM after 120 mins by LC-MS/MS method; type: ADME, cell-free; settings: read-out: Stability
How it was run: (§3)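 Rat or mouse plasma, pH adjusted to 7.4 if needed, spiked with compound at 1 µM (2.5% final DMSO) at 37 °C. Stopped at 0, 15, 30, 60 and 120 min with methanol containing internal standard. Parent measured by LC-MS/MS peak-area ratio and expressed as percent remaining relative to 0 min.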

[8] = Stability in rat plasma assessed as compound remaining at 1 uM after 120 mins by LC-MS/MS method; type: ADME, cell-free; settings: read-out: Stability; how it was run: as §3
[9] = Fraction unbound in mouse plasma at 5 uM by LC-MS/MS method; type: ADME, cell-free; how it was run: as §2
[10] = Intrinsic clearance in Sprague-Dawley rat liver microsomes assessed per mg protein at 3 uM preincubated for 45 mins followed by NADPH addition by LC-MS/MS method
[11] = Stability of the compound in polysorbate80/poloxamer188 formulation using liquid sample at 1 mg/ml at 5 degC after 30 days by UV-HPLC method; type: physicochemical; settings: 720 h
How it was run: (§4)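 Intravenous-type dosage solution: API at 1 mg/mL in water for injection containing polysorbate 80 and poloxamer 188 (5 mg/mL each). API dissolved in the surfactants at 70–80 °C, hot water added slowly, then cooled to ambient. Stored at 5 or 25 °C; stability followed by HPLC over 30 days.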

[12] = Stability of the compound in PEG8000 formulation using solid sample at 5 mg/ml at 5 degC after 30 days by UV-HPLC method; type: physicochemical; settings: 720 h
How it was run: (§5)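 Solid tablets cast from hot melt: API dissolved in melted PEG8000 at 90–100 °C with stirring, or first dissolved in PEG400 and then mixed into melted PEG8000, giving a formulation containing 10% PEG400. Stored at 5 or 25 °C, degradation assessed by HPLC over 30 days, with one reading at 33 days.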

[13] = Stability of the compound in PEG400 using liquid sample at 5 mg/ml at 5 degC after 30 days by UV-HPLC method; type: physicochemical; settings: 720 h
[14] = Stability of the compound in PEG8000 formulation using solid sample at 5 mg/ml at 25 degC after 33 days by UV-HPLC method; type: physicochemical; settings: 792 h; how it was run: as §5
[15] = Thermodynamic solubility of the compound in phosphate buffered saline at pH 7.4 at 1 mg sonicated for 10 mins measured after 12 hrs by HPLC method; type: physicochemical; settings: read-out: Therm_solubility
How it was run: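 Centrifuged until clear, and supernatant analysed by HPLC at 254 nm. Concentration derived from a linear (Y = aX) calibration of MeCN dilutions at 10–100 µg/mL. Measured at 22 °C.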

[16] = Stability of the compound in PEG400 using liquid sample at 5 mg/ml at 25 degC after 30 days by UV-HPLC method; type: physicochemical; settings: 720 h
[17] = Stability of the compound in polysorbate80/poloxamer188 formulation using liquid sample at 1 mg/ml at 25 degC after 30 days by UV-HPLC method; type: physicochemical; settings: 720 h; how it was run: as §4
[18] = Stability of the compound in PEG8000/10% PEG400 formulation using solid sample at 5 mg/ml at 5 degC after 30 days by UV-HPLC method; type: physicochemical; settings: 720 h; how it was run: as §5
[19] = Stability of the compound in PEG8000/10% PEG400 formulation using solid sample assessed as compound degradation at 5 mg/ml at 25 degC after 33 days by UV-HPLC method; type: physicochemical; settings: read-out: Drug degradation; how it was run: as §5
[20] = Stability of the compound in PEG400 using liquid sample at 10 mg/ml at 5 degC after 30 days by UV-HPLC method; type: physicochemical; settings: 720 h
How it was run: (§6)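 API dissolved in PEG400 at 70–80 °C with vortexing to a clear solution at 10 mg/mL. Stored at 5 or 25 °C and checked for degradation by HPLC over 30 days.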

[21] = Stability of the compound in PEG400 using liquid sample at 10 mg/ml at 25 degC after 30 days by UV-HPLC method; type: physicochemical; settings: 720 h; how it was run: as §6
[22] = Intrinsic clearance in CD1 mouse liver microsomes assessed per mg protein at 3 uM preincubated for 45 mins followed by NADPH addition by LC-MS/MS method

Compound | IC50 [1] | IC50 [3] | fraction unbound at 5 µM [4] | Stability [6] | remaining at 2 h, 1 µM [7] | remaining at 2 h, 1 µM [8] | fraction unbound at 5 µM [9] | CLH [10] | other results
COc1cc(OC)c2c(c1Cl)O[C@]1(C2=O)C(O[C@H](C)c2ccccc2)=CC(=O)C[C@H]1C | 13700 nM | 17100 nM |  |  |  |  |  |  | solubility [2]: Insoluble
COC1=CC(=O)C[C@@H](C)[C@]12Oc1c(Cl)c(OC)cc(OC)c1C2=O [GRISEOFULVIN] |  |  | 0.216 | 73% | 107% | 107% | 0.427 |  | Activity [5]: Dose-dependent effect
COc1cc(OC)c2c(c1Cl)O[C@]1(C2=O)C(NCc2ccccc2)=CC(=O)C[C@H]1C | 2100 nM | 3200 nM | 0.111 | 52% | 117% | 116% | 0.141 | 28 mL/min | Activity [5]: Dose-dependent effect; Stability [11]: Stable; Stability [12]: Stable; Stability [13]: Stable; Stability [14]: Stable; solubility thermodynamic at 12 h [15]: 62 µg/mL (≈ 145 µM); Stability [16]: Stable; Stability [17]: Unstable
COc1cc(OC)c2c(c1Cl)O[C@]1(C2=O)C(OCc2ccccc2)=C/C(=N/O)C[C@H]1C | 1200 nM | 1400 nM | 0.014 | 81% | 87% | 102% | 0.043 | 59.1 mL/min | Stability [11]: Stable; Stability [12]: Stable; Stability [13]: Stable; Stability [14]: Stable; solubility thermodynamic at 12 h [15]: 3 µg/mL (≈ 6.76 µM); Stability [16]: Stable; Stability [17]: Stable
COc1cc(OC)c2c(c1Cl)O[C@]1(C2=O)C(O[C@@H](C)c2ccccc2)=CC(=O)C[C@H]1C | 1600 nM | 7100 nM |  |  |  |  |  |  | solubility [2]: Insoluble
COc1cc(OC)c2c(c1Cl)O[C@]1(C2=O)C(OCc2ccc(C)cc2)=CC(=O)C[C@H]1C | 1300 nM | 1700 nM | 0.018 | 68% | 102% | 89% | 0.018 | 60.2 mL/min | 
COc1cc(OC)c2c(c1Cl)O[C@]1(C2=O)C(NCc2ccc(F)cc2)=CC(=O)C[C@H]1C | 2600 nM | 5200 nM | 0.094 | 54% | 108% | 92% | 0.132 |  | 
COc1cc(OC)c2c(c1Cl)O[C@]1(C2=O)C(NCc2ccc(C)cc2)=CC(=O)C[C@H]1C | 6900 nM | 8200 nM | 0.055 | 54% | 107% | 111% | 0.11 |  | 
COc1cc(OC)c2c(c1Cl)O[C@]1(C2=O)C(N(C)Cc2ccccc2)=CC(=O)C[C@H]1C | 1900 nM | 3500 nM | 0.06 | 15% | 104% | 106% | 0.087 |  | 
COc1cc(OC)c2c(c1Cl)O[C@]1(C2=O)C(OCc2ccccc2)=CC(=O)C[C@H]1C | 1300 nM | 1700 nM | 0.027 | 62% | 91% | 101% | 0.112 | 45 mL/min | Stability [18]: Stable; degraded at 792 h, 5 mg/ml [19]: 4%; solubility thermodynamic at 12 h [15]: 0.3 µg/mL (≈ 0.7 µM); Stability [20]: Stable; Stability [17]: Unstable; Stability [21]: Stable
COc1cc(OC)c2c(c1Cl)O[C@]1(C2=O)C(OCc2ccc(F)cc2)=CC(=O)C[C@H]1C |  |  |  |  |  |  |  | 30.7 mL/min | CLH [22]: 17.4 mL/min
